Test results taken from ChEMBL document CHEMBL1667738, “Sesquiterpene benzoxazoles and sesquiterpene quinones from the marine sponge Dactylospongia elegans” (2011).

system: SF-268; assay: Cytotoxicity against human SF268 cells after 48 hrs by SRB assay; assay type: functional; details: SF-268, 48 h
Procedure, shortened: (§1)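 Cells grown in RPMI 1640 with L-glutamine and 5% fetal bovine serum, in a humidified incubator at 37 °C and 5% CO2. Seeded at 5000 cells/well. Pure compounds dissolved in DMSO, serially diluted in medium, and tested at 10 concentrations between 66.7 and 0.01 µg/mL. Total protein measured by SRB at 490 nm at 0 and 48 h. GI50 taken against vehicle-only and time-zero readings.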

C=C1CCC[C@@]23OC4=C(C[C@]2(C)[C@@H](C)CC[C@@]13C)C(=O)C(OC)=CC4=O [DACTYLOQUINONE B] was tested. Which GI50 did it give?
Its GI50 is 32 µM.

How did the GI50 turn out when C=C1CCC[C@H]2[C@](C)(CC3=C(O)C(=O)C=C(OC)C3=O)[C@@H](C)CC[C@]12C [ILIMAQUINONE] was run?
Its GI50 is 2.7 µM.

With C=C1CCC[C@H]2[C@](C)(Cc3c(OC(C)=O)c(OC(C)=O)cc4ncoc34)[C@@H](C)CC[C@]12C [NAKIJINOL B DIACETATE] as the compound, how does the GI50 read?
The GI50 was 9 µM.

C=C1CCC[C@H]2[C@](C)(Cc3c(O)c(O)cc4ncoc34)[C@@H](C)CC[C@]12C [NAKIJINOL B] was tested. Which GI50 did it give?
The GI50 was 24 µM.

Which GI50 does the source give for C=C1CCC[C@H]2[C@](C)(CC3=C(O)C(=O)C=C(NCC(=O)O)C3=O)[C@@H](C)CC[C@]12C [SMENOSPONGINE B] here?
Its GI50 is 9.7 µM.

C=C1CCC[C@H]2[C@](C)(CC3=C(O)C(=O)C=C(NCCC(=O)O)C3=O)[C@@H](C)CC[C@]12C [SMENOSPONGINE C] was tested. Which GI50 did it give?
The GI50 was 20 µM.

system: NCI-H460; assay: Cytotoxicity against human H460 cells after 48 hrs by SRB assay; assay type: functional; details: NCI-H460, 48 h; procedure, shortened: as §1

Which GI50 does the source give for C=C1CCC[C@@]23OC4=C(C[C@]2(C)[C@@H](C)CC[C@@]13C)C(=O)C(OC)=CC4=O [DACTYLOQUINONE B] here?
The GI50 was 30 µM.

C=C1CCC[C@H]2[C@](C)(CC3=C(O)C(=O)C=C(OC)C3=O)[C@@H](C)CC[C@]12C [ILIMAQUINONE] was tested. Which GI50 did it give?
The GI50 was 1.8 µM.

With C=C1CCC[C@H]2[C@](C)(Cc3c(OC(C)=O)c(OC(C)=O)cc4ncoc34)[C@@H](C)CC[C@]12C [NAKIJINOL B DIACETATE] as the compound, how does the GI50 read?
Its GI50 is 6.8 µM.

C=C1CCC[C@H]2[C@](C)(Cc3c(O)c(O)cc4ncoc34)[C@@H](C)CC[C@]12C [NAKIJINOL B] was tested. Which GI50 did it give?
Its GI50 is 24 µM.

C=C1CCC[C@H]2[C@](C)(CC3=C(O)C(=O)C=C(NCC(=O)O)C3=O)[C@@H](C)CC[C@]12C [SMENOSPONGINE B] was tested. Which GI50 did it give?
Its GI50 is 6 µM.

Which GI50 does the source give for C=C1CCC[C@H]2[C@](C)(CC3=C(O)C(=O)C=C(NCCC(=O)O)C3=O)[C@@H](C)CC[C@]12C [SMENOSPONGINE C] here?
Its GI50 is 14 µM.

system: MCF7; assay: Cytotoxicity against human MCF7 cells after 48 hrs by SRB assay; assay type: functional; details: MCF7, 48 h; procedure, shortened: as §1

With C=C1CCC[C@@]23OC4=C(C[C@]2(C)[C@@H](C)CC[C@@]13C)C(=O)C(OC)=CC4=O [DACTYLOQUINONE B] as the compound, how does the GI50 read?
The GI50 was 41 µM.

For C=C1CCC[C@H]2[C@](C)(CC3=C(O)C(=O)C=C(OC)C3=O)[C@@H](C)CC[C@]12C [ILIMAQUINONE], which GI50 is on record?
Its GI50 is 3.9 µM.

C=C1CCC[C@H]2[C@](C)(Cc3c(OC(C)=O)c(OC(C)=O)cc4ncoc34)[C@@H](C)CC[C@]12C [NAKIJINOL B DIACETATE] was tested. Which GI50 did it give?
The GI50 was 19 µM.

Which GI50 does the source give for C=C1CCC[C@H]2[C@](C)(Cc3c(O)c(O)cc4ncoc34)[C@@H](C)CC[C@]12C [NAKIJINOL B] here?
Its GI50 is 35 µM.

For C=C1CCC[C@H]2[C@](C)(CC3=C(O)C(=O)C=C(NCC(=O)O)C3=O)[C@@H](C)CC[C@]12C [SMENOSPONGINE B], which GI50 is on record?
The GI50 was 10 µM.

C=C1CCC[C@H]2[C@](C)(CC3=C(O)C(=O)C=C(NCCC(=O)O)C3=O)[C@@H](C)CC[C@]12C [SMENOSPONGINE C] was tested. Which GI50 did it give?
Its GI50 is 31 µM.

system: CHO-K1; assay: Cytotoxicity against Chinese hamster CHO-K1 cells after 48 hrs by SRB assay; details: Cricetulus griseus, CHO-K1, 48 h

Which GI50 does the source give for C=C1CCC[C@@]23OC4=C(C[C@]2(C)[C@@H](C)CC[C@@]13C)C(=O)C(OC)=CC4=O [DACTYLOQUINONE B] here?
The GI50 was 43 µM.

Which GI50 does the source give for C=C1CCC[C@H]2[C@](C)(CC3=C(O)C(=O)C=C(OC)C3=O)[C@@H](C)CC[C@]12C [ILIMAQUINONE] here?
The GI50 was 2 µM.

For C=C1CCC[C@H]2[C@](C)(Cc3c(OC(C)=O)c(OC(C)=O)cc4ncoc34)[C@@H](C)CC[C@]12C [NAKIJINOL B DIACETATE], which GI50 is on record?
Its GI50 is 5.2 µM.

With C=C1CCC[C@H]2[C@](C)(Cc3c(O)c(O)cc4ncoc34)[C@@H](C)CC[C@]12C [NAKIJINOL B] as the compound, how does the GI50 read?
The GI50 was 11 µM.

Which GI50 does the source give for C=C1CCC[C@H]2[C@](C)(CC3=C(O)C(=O)C=C(NCC(=O)O)C3=O)[C@@H](C)CC[C@]12C [SMENOSPONGINE B] here?
The GI50 was 3 µM.

How did the GI50 turn out when C=C1CCC[C@H]2[C@](C)(CC3=C(O)C(=O)C=C(NCCC(=O)O)C3=O)[C@@H](C)CC[C@]12C [SMENOSPONGINE C] was run?
Its GI50 is 18 µM.

system: HT-29; assay: Cytotoxicity against human HT-29 cells after 48 hrs by SRB assay; assay type: functional; details: HT-29, 48 h
Procedure, shortened: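 CHO-K1 (Chinese hamster ovary subclone) and HT-29 cells grown in MEM with Earle's salts, L-glutamine, nonessential amino acids and sodium pyruvate. Seeded at 5000 cells/well. Compounds dissolved in DMSO, serially diluted in medium, and tested at 10 concentrations spanning 66.7–0.01 µg/mL. SRB protein read at 490 nm at 0 and 48 h. GI50 derived against vehicle-only and time-zero values.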

For C=C1CCC[C@@]23OC4=C(C[C@]2(C)[C@@H](C)CC[C@@]13C)C(=O)C(OC)=CC4=O [DACTYLOQUINONE B], which GI50 is on record?
The GI50 was 46 µM.

C=C1CCC[C@H]2[C@](C)(CC3=C(O)C(=O)C=C(OC)C3=O)[C@@H](C)CC[C@]12C [ILIMAQUINONE] was tested. Which GI50 did it give?
The GI50 was 5.4 µM.

With C=C1CCC[C@H]2[C@](C)(Cc3c(OC(C)=O)c(OC(C)=O)cc4ncoc34)[C@@H](C)CC[C@]12C [NAKIJINOL B DIACETATE] as the compound, how does the GI50 read?
Its GI50 is 15 µM.

For C=C1CCC[C@H]2[C@](C)(Cc3c(O)c(O)cc4ncoc34)[C@@H](C)CC[C@]12C [NAKIJINOL B], which GI50 is on record?
Its GI50 is 21 µM.

With C=C1CCC[C@H]2[C@](C)(CC3=C(O)C(=O)C=C(NCC(=O)O)C3=O)[C@@H](C)CC[C@]12C [SMENOSPONGINE B] as the compound, how does the GI50 read?
Its GI50 is 6 µM.

Which GI50 does the source give for C=C1CCC[C@H]2[C@](C)(CC3=C(O)C(=O)C=C(NCCC(=O)O)C3=O)[C@@H](C)CC[C@]12C [SMENOSPONGINE C] here?
The GI50 was 28 µM.
